Test results published in publication PMC4131791 (Memórias do Instituto Oswaldo Cruz, 2014).
Converted amounts (≈) assume the structure as drawn.

Test system: Trypanosoma cruzi (Tulahuen strain) expressing β-galactosidase, trypomastigote and amastigote forms
Assay type: cell-based
Settings: L929, read-out: IC50 of the positive control
In short: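 L929 fibroblasts were seeded at 4,000/well in phenol red-free RPMI-1640 with 10% FBS and glutamine, then left overnight at 37 °C with 5% CO2. Cells were infected with β-galactosidase Tulahuen trypomastigotes at 40,000/well for 2 h, and free parasites were washed out. After 48 h, test compound (about 100-2 µM, triplicate, from DMSO stocks) was added. After seven days of culture, 100 µM CPRG with 0.1% Nonidet P-40 was added overnight at 37 °C and A570 read. Results were expressed as % growth inhibition, with IC50 by linear interpolation. Benznidazole served as positive control.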

IC50: 1 µg/mL (≈ 3.84 µM)
Structure (SMILES): O=C(Cn1ccnc1[N+](=O)[O-])NCc1ccccc1 [Benznidazole, benznidazole]
